Assay outcomes from PubChem.
The list is not random: actives were taken first. Their share in the collection is about 2.3%.
TRPC4 act – activators of mouse TRPC4 channel | hit rate 0.49% among 310,000 | AID 2237 | Q9QUQ5 | HEK293 TRPC4beta/mu-opioid, Fluo4 calcium fluorescence; stronger effect = higher value | B-score at 10 µM;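 active = B-score above 5 SD of library B-scores, and initial fluorescence ratio not above library mean plus 5 SD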;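 note: positive B-score marks a calcium rise read as TRPC4 activation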
Target sequence (Q9QUQ5 whole entry, looked up): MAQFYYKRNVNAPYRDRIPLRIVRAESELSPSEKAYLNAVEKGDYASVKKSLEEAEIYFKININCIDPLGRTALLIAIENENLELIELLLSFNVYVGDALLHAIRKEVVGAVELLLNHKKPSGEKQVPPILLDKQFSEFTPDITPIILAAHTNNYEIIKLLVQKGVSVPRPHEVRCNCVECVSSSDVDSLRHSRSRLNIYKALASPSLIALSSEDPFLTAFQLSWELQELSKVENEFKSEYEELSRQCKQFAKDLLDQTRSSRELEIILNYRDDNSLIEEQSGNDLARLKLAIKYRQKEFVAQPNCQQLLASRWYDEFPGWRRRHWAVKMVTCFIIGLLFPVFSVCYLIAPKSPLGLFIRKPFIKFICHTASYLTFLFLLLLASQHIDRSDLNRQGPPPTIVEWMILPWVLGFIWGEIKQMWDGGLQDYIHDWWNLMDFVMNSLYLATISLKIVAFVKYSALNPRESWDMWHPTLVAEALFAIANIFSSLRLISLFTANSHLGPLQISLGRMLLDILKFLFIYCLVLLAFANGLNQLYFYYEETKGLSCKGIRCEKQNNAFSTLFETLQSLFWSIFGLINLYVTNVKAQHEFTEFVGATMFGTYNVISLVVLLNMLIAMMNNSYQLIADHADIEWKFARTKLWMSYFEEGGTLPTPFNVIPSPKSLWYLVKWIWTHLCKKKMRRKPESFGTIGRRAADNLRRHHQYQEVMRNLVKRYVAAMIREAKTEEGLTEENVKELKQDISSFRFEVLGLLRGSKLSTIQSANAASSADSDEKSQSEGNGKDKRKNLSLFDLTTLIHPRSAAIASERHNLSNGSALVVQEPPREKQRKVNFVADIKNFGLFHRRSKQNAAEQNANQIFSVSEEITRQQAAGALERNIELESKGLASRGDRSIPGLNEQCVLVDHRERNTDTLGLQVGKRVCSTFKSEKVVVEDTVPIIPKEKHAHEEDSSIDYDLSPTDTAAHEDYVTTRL
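Material: HEK293 stable line with TRPC4beta plus mu-opioid receptor; technique: Fluo4 calcium-sensitive dye fluorescence, kinetic, 1 Hz baseline; timing: Fluo4 dye loading 45 min at room temperature, 110 s recording; controls: assay buffer as low control, maximal DAMGO as high control; read-out: integrated baseline-normalised fluorescence ratio, converted to per-well B score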
TRPC4 inh – blocks the mouse TRPC4 cation channel; HEK293 TRPC4beta/mu-opioid, DAMGO-evoked Fluo4 calcium flux; stronger effect = lower value; AID 2247; B-score at 10 µM; hit rate 0.39% among 300,000; Q9QUQ5;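 active = B-score over 3 SD under the library average, no early fluorescence shift, positive overall ratio signal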
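Test system – stable TRPC4beta/mu-opioid receptor HEK293 cells · Probe or stimulus – DAMGO, a submaximal dose followed by a maximal one · Dosing – one concentration per compound · Signal – Fluo4 calcium fluorescence by kinetic imaging, 5 s 1 Hz baseline · Evaluation – per-well B score of integrated baseline-normalized Fluo4 ratio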
TRPC6 act – activators of mouse TRPC6 channel; Q61143; HEK293-TRPC6 membrane potential dye fluorescence; stronger effect = higher value; B-score at 10 µM; hit rate 0.13% among 310,000; AID 2550;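 active = B-score of the integrated fluorescence ratio above library mean plus 3 SD, and starting fluorescence ratio within library mean plus 5 SD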;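 note: higher score means more depolarization so channel activation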
TRPC4 potent – allosterically enhances the mouse TRPC4 cation channel; Q9QUQ5; HEK293 TRPC4beta/mu-opioid, DAMGO EC20, Fluo-4 Ca2+ flux; stronger effect = higher value; B-score at 10 µM; hit rate 0.42% among 310,000; AID 2227;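 active = B-score of calcium response area above 5 SD of library B-scores, with initial fluorescence ratio within 5 SD of library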;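 note: B-score of integrated fluorescence ratio over time as area under calcium response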
TRPC6 inh – blocks the mouse TRPC6 cation channel. HEK293-TRPC6, membrane potential dye, ACh-evoked depolarization; stronger effect = lower value. hit rate 1.1% among 310,000. AID 2553. B-score at 10 µM;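 active = B-score under library mean minus 3 SD, initial fluorescence not abnormally high, positive integrated signal ratio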;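 note: B-score derived from integrated fluorescence ratio over the kinetic read; more negative B-score means stronger inhibition of depolarization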
TRPC4 spec 2 – second check of whether TRPC6 inhibitors also affect mouse TRPC4; inhibition, % at 10 µM; shares compounds with TRPC6 inh; hit rate 42% among 920; HEK293 TRPC4/MOR, membrane potential dye fluorescence; channel activated by saturating DAMGO dose; AID 2776;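 active = compounds whose fluorescence signal differed from control wells by over 3 SD, either direction, in both duplicate plates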
TRPC4 spec – mouse TRPC4 off-target activity of TRPC6 inhibitors; hit rate 61% among 920; shares compounds with TRPC6 inh; AID 2777; HEK293 TRPC4/mu-opioid, membrane potential fluorescence; activity change, negative = inhibition, % at 10 µM;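 active = rise or fall in signal beyond 3 SD of buffer-only wells in both replicate plates, either sign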;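 note: integrated kinetic ratio of fluorescence range over baseline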
HEK293 MPD ctr 2-1 – second check of TRPC6 inhibitor effects in parental HEK293 cells. signal change vs control, % at 10 µM. hit rate 31% among 920. shares compounds with TRPC6 inh. parental HEK293 membrane potential dye fluorescence; maximal acetylcholine challenge after compound addition;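 active = membrane potential signal moving either way by over 3 SD of the maximum-effect control, in both duplicate plates, meaning non-specific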
HEK293 MPD ctr-1 – parental HEK293 nonspecific activity of TRPC6 inhibitors | shares compounds with TRPC6 inh | membrane potential signal change, % at 10 µM | hit rate 60% among 920 | AID 2780 | parental HEK293 membrane potential dye fluorescence;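 active = membrane potential signal shifting up or down by more than 3 SD of buffer-only wells, on both duplicate plates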
HEK293 MPD ctr-2 – parental HEK293 nonspecific activity of TRPC6 modulators. hit rate 51% among 2,400. shares compounds with TRPC6 inh. membrane potential signal change, % at 10 µM. membrane potential dye fluorescence. AID 488924;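 active = membrane potential signal moves up or down beyond 5 SD from buffer-only wells, on both duplicate plates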
HEK293 MPD ctr 2-2 – parental HEK293 nonspecific activity of TRPC6 modulators, second screen; inhibition, % at 10 µM; hit rate 14% among 2,400; AID 488926; membrane potential dye fluorescence; after compound, maximal acetylcholine stimulation; shares compounds with TRPC6 inh;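 active = membrane potential signal drops by more than 5 SD from the mean control signal, in both duplicate plates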;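 note: plate controls were acetylcholine ECmax control wells for no effect and buffer only wells for full effect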
TRPC4 ctr mod – tests whether TRPC6 modulators also affect mouse TRPC4; percent change from control (negative = decrease, positive = increase), % at 10 µM; hit rate 69% among 2,400; HEK293 TRPC4/mu-opioid, membrane potential fluorescence; shares compounds with TRPC6 inh;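 active = membrane potential signal moved up or down beyond 5 SD of buffer control wells, in both duplicate plates, actives on both sides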;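 note: plate controls were assay buffer wells for no effect and DAMGO maximal-effect wells for full effect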
TRPC4/MOR inh 2 – second selectivity test of TRPC6 modulators against mouse TRPC4; shares compounds with TRPC6 inh; HEK293 TRPC4/mu-opioid, membrane potential dye fluorescence; stimulated with maximal-effect DAMGO; inhibition, % at 10 µM; hit rate 55% among 2,400; AID 488928;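 active = drop in membrane potential signal beyond 5 SD of the control wells in both duplicate plates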;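 note: TRPC4 counter screen for TRPC6 hits run under conditions tuned for TRPC6 not TRPC4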
TRPC6 block conf – mouse TRPC6 inhibitor confirmation | shares compounds with TRPC6 inh | HEK293-TRPC6, membrane potential dye, ACh-evoked depolarization | inhibition, % at 10 µM | hit rate 43% among 3,300;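 active = fluorescence ratio falls more than 5 SD below the full-stimulation control mean, in both duplicate runs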;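 note: integrated fluorescence ratio of peak minus minimum over baseline after agonist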
TRPC6 act confirm – mouse TRPC6 activator confirmation. shares compounds with TRPC6 inh. HEK293-TRPC6 membrane potential dye fluorescence, FDSS. activation, % at 10 µM. hit rate 11% among 2,800. AID 488961;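 active = ratio signal rise beyond 5 SD above unstimulated control wells' mean, seen in both duplicate runs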;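 note: plate controls were buffer EC0 wells for no effect and acetylcholine ECmax response for full effect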
* hit, by the source's call; i = inactive; nt = no result given; + = active, no number.

SMILES	TRPC4 act	TRPC4 inh	TRPC6 act	TRPC4 potent	TRPC6 inh	HEK293 MPD ctr-2	HEK293 MPD ctr 2-2	TRPC4 ctr mod	TRPC4/MOR inh 2	TRPC6 block conf	TRPC6 act confirm	others
O=C1N/C(=C/c2ccc(N3CCOCC3)o2)C(=O)N1c1cccc(Cl)c1	i	i	19*	i	i	119.5%*	i	33.5%*	i	i	i
CC(Oc1ccc2c3c(c(=O)oc2c1)CCC3)C(=O)NC1CCN(Cc2ccccc2)CC1 (configuration not stated)	i	i	i	i	-6.33*	i	i	-13.5%*	74.0%*	57.5%*	i
CCOc1ccc(N(C)S(=O)(=O)c2ccc3[nH]cc(C(=O)NCC(OC)OC)c(=O)c3c2)cc1	i	i	i	i	-5.49*	i	i	i	i	i	i
CC(=O)O[C@]1(C(C)=O)CC[C@H]2[C@@H]3C=CC4=CC(=O)C=C[C@]4(C)[C@H]3CC[C@@]21C	i	i	i	i	i	nt	nt	nt	nt	nt	nt
CC(C)NCC(O)Cn1c2c(c3ccccc31)CCc1c-2cnn1-c1ccccc1 (configuration not stated)	i	i	i	i	-10*	nt	nt	nt	nt	85.5%*	i	TRPC4 spec 2=28.5%*;TRPC4 spec=-23.4%*;HEK293 MPD ctr 2-1=39.5%*;HEK293 MPD ctr-1=-325.5%*
CCOC(=O)C1(CCOc2ccccc2)CCN(CCCn2cccn2)CC1	i	i	i	i	i	nt	nt	nt	nt	nt	nt
COC(=O)c1ccc(NS(=O)(=O)c2cc3c4c(c2)CCN4C(=O)CC3)cc1	i	i	i	i	i	nt	nt	nt	nt	nt	nt
O=C(CCc1ccncc1)N1CCCC(Nc2ccc(F)c(F)c2)C1 (configuration not stated)	i	i	i	i	i	nt	nt	nt	nt	nt	nt
CC1C/C(=N/Nc2nc3ccccc3[nH]2)CC(C)(C)C1 (configuration not stated)	i	i	i	i	-5.42*	i	i	i	48.0%*	i	i
CCN(CC)CCCN(C(=O)c1cccs1)c1nc(-c2ccc(OC)cc2)cs1	i	i	i	i	i	nt	nt	nt	nt	nt	nt
Cc1c(CCOC(=O)c2ccccc2)sc[n+]1Cc1ccccc1	i	i	i	i	-9.46*	nt	nt	nt	nt	61.3%*	i	TRPC4 spec 2=i;TRPC4 spec=i;HEK293 MPD ctr 2-1=42.5%*;HEK293 MPD ctr-1=i
Cc1cccc(NCC(=O)N/N=C\c2c[nH]c3ccccc23)c1	i	i	i	i	-5.77*	-63.0%*	i	-20.0%*	39.5%*	38.5%*	i
Cc1cccn2c(=O)c3cc(C#N)c(=N)n(CCN4CCOCC4)c3nc12	i	i	i	i	-5.62*	-149.5%*	i	-23.5%*	i	47.5%*	i
O=C1CNC(=O)/C(=C\c2ccccc2)N1	i	i	i	i	i	nt	nt	nt	nt	nt	nt
O=C(O)c1cccc2c3c([nH]c12)CCCC3	i	i	i	i	i	nt	nt	nt	nt	nt	nt
Cc1ccc2c(c1)N(CC(=O)NCC(C)c1ccccc1)C(=O)c1cccnc1O2 (configuration not stated)	i	i	i	i	i	nt	nt	nt	nt	nt	nt
CCCn1c(N2CCN(C)CC2)nc2c1c(=O)[nH]c(=O)n2C	i	i	i	i	i	nt	nt	nt	nt	nt	nt
COC(=O)c1ccccc1NC(=O)CN1CCC(C)CC1	i	i	i	i	-5.08*	i	i	19.5%*	i	39.0%*	nt
COc1nc(N(c2ccccc2)c2ccccc2)nc(-n2ccnc2)n1	i	i	11.5*	i	i	372.5%*	59.0%*	64.0%*	i	i	132.5%*
CN1CCN(S(=O)(=O)c2ccc(Oc3cccc(C(F)(F)F)c3)nc2)CC1	i	i	i	i	i	nt	nt	nt	nt	nt	nt
COc1cc(/C=N/NC(=O)Cn2nc([N+](=O)[O-])cc2C)cc(Br)c1OCc1ccccc1	i	i	i	i	-5.08*	i	i	i	i	i	i
CCOC(=O)c1cnc2ccccc2c1NCCO	i	i	i	i	-5.64*	-108.0%*	i	-14.5%*	40.0%*	49.0%*	i
Cc1ccc2ccccc2[n+]1CCCS(=O)(=O)[O-]	i	i	i	i	i	nt	nt	nt	nt	nt	nt
N#CC(C#N)=C1c2cc(S(=O)(=O)NCCO)ccc2-c2ccc(S(=O)(=O)NCCO)cc21	i	i	i	i	-5.22*	-138.0%*	i	-30.5%*	i	i	i
Cc1cc(C)c(S(=O)(=O)c2ccccc2C)c(OCCN(C)C)n1	i	i	i	i	i	nt	nt	nt	nt	nt	nt
COCCCNC(=O)c1cc2c(=O)n3cccc(C)c3nc2n(C(C)C)c1=N	i	i	i	i	-5.05*	i	67.0%*	i	30.5%*	45.0%*	i
Cc1ccc(/C(O)=C2/C(=O)C(=O)N(CC(=O)O)C2c2ccc([N+](=O)[O-])cc2)cc1 (configuration not stated)	i	i	i	i	i	nt	nt	nt	nt	nt	nt
CCOC(=O)c1cnc2c(C)cc(C)cc2c1NCCCN1CCOCC1	i	i	i	i	-8.77*	nt	nt	nt	nt	65.2%*	i	TRPC4 spec 2=70.5%*;TRPC4 spec=i;HEK293 MPD ctr 2-1=-14.0%*;HEK293 MPD ctr-1=i
Cc1cccc(OCC(O)Cn2c(=N)n(Cc3ccccc3)c3ccccc32)c1 (configuration not stated)	55*	i	i	i	-5.67*	145.0%*	i	68.0%*	111.5%*	49.5%*	nt
